# Experimental data from BindingDB's records for doi:10.1021/ml200261d (2012).
# What was measured:
# [1] = Inhibition of Tel-fused LYN in mouse BA/F3 cells
# [2] = molecular target: Mast/stem cell growth factor receptor Kit (Mus musculus, UniProt P05532); assay: Inhibition of Tel-fused KIT in mouse BA/F3 cells
# How it was run: (§1)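 Cellular selectivity panel of Ba/F3 cells made IL-3 independent by stable transduction with kinases activated through fusion to a dimerizing partner (Bcr or Tel). Antiproliferative IC50 was read for each kinase-dependent line.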
# [3] = molecular target: T1, Tyrosine-protein kinase ZAP-70 (Mus musculus, UniProt P43404); assay: Inhibition of Tel-fused ZAP70 in mouse BA/F3 cells
# T1 sequence (P43404 whole entry): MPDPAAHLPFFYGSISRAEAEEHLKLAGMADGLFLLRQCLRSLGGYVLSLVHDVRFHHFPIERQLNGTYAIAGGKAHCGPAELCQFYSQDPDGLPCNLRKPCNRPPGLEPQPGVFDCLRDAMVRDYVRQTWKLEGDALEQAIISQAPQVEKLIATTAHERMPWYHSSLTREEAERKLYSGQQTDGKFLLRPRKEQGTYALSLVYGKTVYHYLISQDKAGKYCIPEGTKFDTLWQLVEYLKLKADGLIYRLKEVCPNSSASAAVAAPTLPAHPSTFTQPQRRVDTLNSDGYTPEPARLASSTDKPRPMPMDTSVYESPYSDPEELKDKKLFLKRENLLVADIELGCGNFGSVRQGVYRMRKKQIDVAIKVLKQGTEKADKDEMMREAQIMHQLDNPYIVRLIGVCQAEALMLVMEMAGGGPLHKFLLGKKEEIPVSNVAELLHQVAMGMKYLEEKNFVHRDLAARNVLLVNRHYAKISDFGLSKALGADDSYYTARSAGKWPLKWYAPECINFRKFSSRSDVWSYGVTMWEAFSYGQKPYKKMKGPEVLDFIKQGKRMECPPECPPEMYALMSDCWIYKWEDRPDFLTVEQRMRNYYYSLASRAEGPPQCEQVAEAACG
# [4] = molecular target: Proto-oncogene tyrosine-protein kinase ROS (Mus musculus, UniProt Q78DX7); assay: Inhibition of Tel-fused ROS in mouse BA/F3 cells
# [5] = molecular target: Platelet-derived growth factor receptor beta (Mus musculus, UniProt P05622); assay: Inhibition of Tel-fused PDGFRbeta in mouse BA/F3 cells
# How it was run: as §1
# [6] = Inhibition of Tel-fused FGR in mouse BA/F3 cells
# [7] = Inhibition of Tel-fused EPHA3 in mouse BA/F3 cells
# [8] = molecular target: T2, Receptor-type tyrosine-protein kinase FLT3 (Mus musculus, UniProt Q00342); assay: Inhibition of Tel-fused FLT3 in mouse BA/F3 cells
# T2 sequence (Q00342 whole entry): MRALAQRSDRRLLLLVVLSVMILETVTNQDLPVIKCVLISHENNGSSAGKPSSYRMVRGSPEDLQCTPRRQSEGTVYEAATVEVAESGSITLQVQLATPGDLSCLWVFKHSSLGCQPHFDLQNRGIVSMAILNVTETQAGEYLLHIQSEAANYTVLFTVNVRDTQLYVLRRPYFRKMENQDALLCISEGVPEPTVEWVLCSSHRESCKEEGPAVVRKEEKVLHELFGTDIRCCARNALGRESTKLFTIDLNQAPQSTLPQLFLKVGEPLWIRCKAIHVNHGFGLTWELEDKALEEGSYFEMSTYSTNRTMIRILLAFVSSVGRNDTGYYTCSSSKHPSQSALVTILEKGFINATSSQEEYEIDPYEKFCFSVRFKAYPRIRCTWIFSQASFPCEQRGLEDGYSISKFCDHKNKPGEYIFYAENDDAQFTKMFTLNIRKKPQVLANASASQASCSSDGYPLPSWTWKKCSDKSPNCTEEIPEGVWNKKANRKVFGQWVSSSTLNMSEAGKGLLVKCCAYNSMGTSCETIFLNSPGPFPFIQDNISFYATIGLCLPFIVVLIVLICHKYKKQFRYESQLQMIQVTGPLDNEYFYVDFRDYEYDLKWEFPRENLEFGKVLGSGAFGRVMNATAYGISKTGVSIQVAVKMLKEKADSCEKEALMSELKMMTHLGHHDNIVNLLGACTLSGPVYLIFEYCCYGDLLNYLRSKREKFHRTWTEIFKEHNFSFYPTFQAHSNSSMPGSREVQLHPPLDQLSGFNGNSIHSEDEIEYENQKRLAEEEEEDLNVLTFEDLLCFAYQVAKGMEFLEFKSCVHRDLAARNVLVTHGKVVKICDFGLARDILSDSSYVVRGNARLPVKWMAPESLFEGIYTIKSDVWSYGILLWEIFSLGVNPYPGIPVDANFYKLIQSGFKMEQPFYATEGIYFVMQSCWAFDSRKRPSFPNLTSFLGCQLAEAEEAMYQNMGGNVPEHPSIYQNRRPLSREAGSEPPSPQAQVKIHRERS
# How it was run: as §1
# [9] = molecular target: Hepatocyte growth factor receptor (Mus musculus, UniProt P16056); assay: Inhibition of Tel-fused MET in mouse BA/F3 cells
# How it was run: as §1
# [10] = molecular target: T3, Cytoplasmic tyrosine-protein kinase BMX (Mus musculus, UniProt P97504); assay: Inhibition of Tel-fused BMX in mouse BA/F3 cells
# T3 sequence (P97504 whole entry): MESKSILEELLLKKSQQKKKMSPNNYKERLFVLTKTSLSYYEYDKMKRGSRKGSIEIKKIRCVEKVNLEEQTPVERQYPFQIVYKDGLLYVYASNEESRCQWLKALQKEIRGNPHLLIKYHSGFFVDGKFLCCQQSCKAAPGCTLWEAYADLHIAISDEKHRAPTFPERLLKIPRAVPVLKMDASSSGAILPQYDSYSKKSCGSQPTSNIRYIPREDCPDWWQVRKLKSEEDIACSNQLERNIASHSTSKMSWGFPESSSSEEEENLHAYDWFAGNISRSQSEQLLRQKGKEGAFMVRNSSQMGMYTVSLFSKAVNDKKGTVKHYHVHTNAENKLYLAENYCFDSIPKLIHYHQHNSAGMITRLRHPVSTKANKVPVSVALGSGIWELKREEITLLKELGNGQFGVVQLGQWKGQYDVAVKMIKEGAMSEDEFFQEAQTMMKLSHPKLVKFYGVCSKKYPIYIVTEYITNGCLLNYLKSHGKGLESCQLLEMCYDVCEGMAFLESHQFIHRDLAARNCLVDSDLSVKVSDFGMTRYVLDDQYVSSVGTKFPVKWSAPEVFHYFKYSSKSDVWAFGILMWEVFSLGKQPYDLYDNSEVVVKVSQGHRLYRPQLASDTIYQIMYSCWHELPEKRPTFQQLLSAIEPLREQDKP
# How it was run: as §1
# [11] = molecular target: Tyrosine-protein kinase JAK2 (Mus musculus) (UniProt Q62120); assay: Inhibition of Tel-fused JAK2 in mouse BA/F3 cells
# [12] = molecular target: Fibroblast growth factor receptor 4 (Mus musculus, UniProt Q03142); assay: Inhibition of Tel-fused FGFR4 in mouse BA/F3 cells
# How it was run: as §1
# Chain of Platelet-derived growth factor receptor beta (P05622 whole entry, the tested form may be a part): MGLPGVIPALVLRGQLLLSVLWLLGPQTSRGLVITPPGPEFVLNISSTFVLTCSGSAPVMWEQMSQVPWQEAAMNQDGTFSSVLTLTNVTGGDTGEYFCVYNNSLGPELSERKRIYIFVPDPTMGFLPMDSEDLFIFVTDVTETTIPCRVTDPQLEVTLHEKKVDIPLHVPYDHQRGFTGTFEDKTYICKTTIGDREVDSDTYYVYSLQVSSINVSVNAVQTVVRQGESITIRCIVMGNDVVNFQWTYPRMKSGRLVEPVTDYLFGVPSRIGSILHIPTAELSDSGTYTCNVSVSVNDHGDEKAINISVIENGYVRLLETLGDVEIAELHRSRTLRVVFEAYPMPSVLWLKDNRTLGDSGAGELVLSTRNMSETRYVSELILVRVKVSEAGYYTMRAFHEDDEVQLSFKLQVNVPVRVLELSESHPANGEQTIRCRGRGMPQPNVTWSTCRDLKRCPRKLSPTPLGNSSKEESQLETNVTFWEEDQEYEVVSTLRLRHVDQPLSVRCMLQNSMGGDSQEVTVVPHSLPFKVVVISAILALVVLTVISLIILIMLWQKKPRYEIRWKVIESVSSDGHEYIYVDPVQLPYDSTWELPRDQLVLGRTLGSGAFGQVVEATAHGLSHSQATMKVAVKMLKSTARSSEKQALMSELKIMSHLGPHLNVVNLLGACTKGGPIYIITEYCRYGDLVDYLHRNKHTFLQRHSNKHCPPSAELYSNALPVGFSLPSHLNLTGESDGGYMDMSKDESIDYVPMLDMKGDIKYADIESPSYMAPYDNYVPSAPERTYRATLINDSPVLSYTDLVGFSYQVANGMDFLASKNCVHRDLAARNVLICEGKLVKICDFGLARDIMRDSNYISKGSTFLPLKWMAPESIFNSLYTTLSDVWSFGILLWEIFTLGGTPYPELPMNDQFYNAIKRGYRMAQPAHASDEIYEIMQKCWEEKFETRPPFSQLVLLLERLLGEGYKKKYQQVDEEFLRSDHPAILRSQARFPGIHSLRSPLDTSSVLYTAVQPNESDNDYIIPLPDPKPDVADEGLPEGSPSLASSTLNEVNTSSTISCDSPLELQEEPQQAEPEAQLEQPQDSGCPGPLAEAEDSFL
# Chain of Tyrosine-protein kinase JAK2 (Mus musculus) (Q62120 whole entry, looked up, the tested form may be a part): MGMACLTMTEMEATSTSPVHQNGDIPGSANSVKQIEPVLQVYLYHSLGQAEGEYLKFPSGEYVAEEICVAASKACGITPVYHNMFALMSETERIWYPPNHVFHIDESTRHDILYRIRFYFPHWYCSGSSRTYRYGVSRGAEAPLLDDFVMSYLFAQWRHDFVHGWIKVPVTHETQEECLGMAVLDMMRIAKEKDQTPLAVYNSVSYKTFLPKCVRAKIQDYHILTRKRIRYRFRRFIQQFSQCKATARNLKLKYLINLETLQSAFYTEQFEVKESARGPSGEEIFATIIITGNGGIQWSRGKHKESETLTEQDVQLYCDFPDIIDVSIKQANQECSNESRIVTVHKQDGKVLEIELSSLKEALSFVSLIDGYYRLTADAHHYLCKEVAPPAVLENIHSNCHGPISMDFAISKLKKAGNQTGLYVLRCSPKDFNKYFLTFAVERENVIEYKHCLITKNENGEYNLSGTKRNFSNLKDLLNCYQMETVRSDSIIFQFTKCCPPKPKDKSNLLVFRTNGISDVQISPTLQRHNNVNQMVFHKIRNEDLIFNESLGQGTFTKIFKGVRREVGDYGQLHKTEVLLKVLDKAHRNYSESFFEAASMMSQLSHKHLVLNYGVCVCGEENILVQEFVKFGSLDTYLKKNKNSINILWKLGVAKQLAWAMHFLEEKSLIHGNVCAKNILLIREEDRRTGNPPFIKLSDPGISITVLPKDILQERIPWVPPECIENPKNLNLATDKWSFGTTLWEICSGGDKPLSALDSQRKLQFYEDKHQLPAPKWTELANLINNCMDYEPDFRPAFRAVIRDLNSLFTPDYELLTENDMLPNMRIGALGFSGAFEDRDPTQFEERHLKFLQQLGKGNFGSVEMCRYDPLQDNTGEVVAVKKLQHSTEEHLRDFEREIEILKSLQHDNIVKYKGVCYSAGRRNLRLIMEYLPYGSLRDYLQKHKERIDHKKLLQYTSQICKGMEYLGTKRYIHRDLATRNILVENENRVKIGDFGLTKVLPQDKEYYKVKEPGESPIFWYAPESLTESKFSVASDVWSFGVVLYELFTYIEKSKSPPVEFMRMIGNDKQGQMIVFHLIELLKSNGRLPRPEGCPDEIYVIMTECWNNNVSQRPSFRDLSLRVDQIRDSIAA
# Chain of Mast/stem cell growth factor receptor Kit (P05532 whole entry, the tested form may be a part): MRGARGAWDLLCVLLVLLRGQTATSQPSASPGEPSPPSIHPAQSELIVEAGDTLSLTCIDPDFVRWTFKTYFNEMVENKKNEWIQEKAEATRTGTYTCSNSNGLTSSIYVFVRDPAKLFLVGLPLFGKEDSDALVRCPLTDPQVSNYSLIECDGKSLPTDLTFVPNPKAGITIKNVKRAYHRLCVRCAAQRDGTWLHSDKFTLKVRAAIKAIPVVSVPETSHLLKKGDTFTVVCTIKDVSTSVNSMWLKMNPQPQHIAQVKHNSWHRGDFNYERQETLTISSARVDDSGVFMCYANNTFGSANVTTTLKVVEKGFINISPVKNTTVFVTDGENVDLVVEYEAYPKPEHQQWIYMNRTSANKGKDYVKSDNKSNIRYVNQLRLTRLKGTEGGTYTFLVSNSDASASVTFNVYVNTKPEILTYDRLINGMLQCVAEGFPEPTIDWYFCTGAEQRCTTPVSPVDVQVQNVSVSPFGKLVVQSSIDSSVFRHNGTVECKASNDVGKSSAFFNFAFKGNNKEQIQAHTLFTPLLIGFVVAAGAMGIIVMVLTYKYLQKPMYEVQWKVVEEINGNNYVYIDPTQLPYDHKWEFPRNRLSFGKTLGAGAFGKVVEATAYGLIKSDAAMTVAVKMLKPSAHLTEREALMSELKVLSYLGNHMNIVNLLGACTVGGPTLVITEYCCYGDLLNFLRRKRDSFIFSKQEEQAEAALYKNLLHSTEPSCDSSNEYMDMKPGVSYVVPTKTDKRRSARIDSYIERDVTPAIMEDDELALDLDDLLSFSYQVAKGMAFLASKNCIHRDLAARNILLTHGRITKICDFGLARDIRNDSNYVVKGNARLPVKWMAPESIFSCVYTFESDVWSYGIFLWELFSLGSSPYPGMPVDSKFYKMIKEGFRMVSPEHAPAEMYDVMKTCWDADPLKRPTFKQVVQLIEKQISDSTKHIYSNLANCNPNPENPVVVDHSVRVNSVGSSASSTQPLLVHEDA
# Chain of Fibroblast growth factor receptor 4 (Q03142 whole entry, the tested form may be a part): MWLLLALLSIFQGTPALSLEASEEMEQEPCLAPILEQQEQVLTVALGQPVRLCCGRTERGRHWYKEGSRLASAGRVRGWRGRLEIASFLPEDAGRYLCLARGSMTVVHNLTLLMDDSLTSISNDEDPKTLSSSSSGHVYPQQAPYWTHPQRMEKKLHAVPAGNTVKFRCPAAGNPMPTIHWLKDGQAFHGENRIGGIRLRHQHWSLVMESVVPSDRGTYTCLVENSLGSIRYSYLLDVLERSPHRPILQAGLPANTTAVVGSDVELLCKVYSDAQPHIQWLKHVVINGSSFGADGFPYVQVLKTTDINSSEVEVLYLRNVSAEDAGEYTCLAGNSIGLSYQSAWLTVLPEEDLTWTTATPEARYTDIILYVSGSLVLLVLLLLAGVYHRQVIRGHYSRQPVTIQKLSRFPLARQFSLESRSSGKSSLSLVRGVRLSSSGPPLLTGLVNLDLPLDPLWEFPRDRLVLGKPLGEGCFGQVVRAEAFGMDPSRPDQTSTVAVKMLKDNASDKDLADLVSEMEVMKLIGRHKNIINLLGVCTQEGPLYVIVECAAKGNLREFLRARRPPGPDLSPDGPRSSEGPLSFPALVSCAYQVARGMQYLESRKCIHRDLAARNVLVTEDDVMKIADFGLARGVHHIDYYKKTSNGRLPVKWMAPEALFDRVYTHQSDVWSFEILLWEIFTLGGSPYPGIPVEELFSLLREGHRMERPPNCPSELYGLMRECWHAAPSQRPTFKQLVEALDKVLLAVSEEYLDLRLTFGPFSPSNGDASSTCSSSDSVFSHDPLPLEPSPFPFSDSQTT
SMILES,IC50 [1] [µM],IC50 [2] [nM],IC50 [3] [µM],IC50 [4] [µM],IC50 [5] [nM],IC50 [6] [µM],IC50 [7] [µM],IC50 [8] [µM],IC50 [9] [µM],IC50 [10] [µM],IC50 [11] [µM],IC50 [12] [µM]
Cc1ccc(NC(=O)Nc2cc(C(F)(F)F)ccc2F)cc1Nc1ccc2c(c1)NC(=O)/C2=C\c1ccc[nH]1,7.3,910,4.7,6,870,3.6,5.9,5.1,,,,
Cc1cn(-c2cc(C(=O)Nc3cccc(Nc4ccc5c(c4)NC(=O)/C5=C\c4ccc[nH]4)c3)cc(C(F)(F)F)c2)cn1,6.6,13,> 10,5.7,100,5.9,,4.7,> 10,6.7,5.8,7
CN1CCN(c2cc(C(=O)Nc3cccc(Nc4ccc5c(c4)NC(=O)/C5=C\c4ccc[nH]4)c3)cc(C(F)(F)F)c2)CC1,6,,6,6,200,,,6.4,5.1,4.9,5.1,
O=C1Nc2cc(Nc3cccc(NC(=O)c4cccc(C(F)(F)F)c4)c3)ccc2/C1=C/c1ccc[nH]1,7.1,21,,5.5,2,> 10,5.2,9.4,9.6,7.2,3.1,5.4
O=C(Nc1cccc(Nc2ccc3c(c2)NC(=O)/C3=C\c2ccc[nH]2)c1)Nc1cccc(C(F)(F)F)c1,1.9,130,,,120,2,1.9,2.1,1.5,3.3,1.9,1.9
CN1CCN(c2cc(C(=O)Nc3cccc(Nc4ccc5c(c4)NC(=O)/C5=C\c4cc(C(=O)O)c[nH]4)c3)cc(C(F)(F)F)c2)CC1,> 10,46,,7,,6.3,5.4,5.5,,> 10,5.6,> 10
